Assays:
[1] = target: Protein kinase C alpha type (Homo sapiens) (UniProt P17252); experiment: Inhibition of PKCalpha (unknown origin) at 30 uM by microfluidic mobility shift assay relative to control
Outline: (§1)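 Single-point screen at 30 µM test compound across a 24-kinase panel in a microfluidic assay format. ATP was set near each enzyme's Km,[ATP]. […] The pan-AGC inhibitor H-89 served as an internal control on every assay plate.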

[2] = target: Serine/threonine-protein kinase pim-1 (Homo sapiens) (UniProt P11309); experiment: Inhibition of PIM1 (unknown origin) at 30 uM by microfluidic mobility shift assay relative to control; outline: as §1
Homo sapiens = species: Homo sapiens; experiment: Inhibition of DYRK1 (unknown origin) at 30 uM by microfluidic mobility shift assay relative to control; outline: as §1
[3] = target: T1, Serine/threonine-protein kinase BRSK2 (Homo sapiens) (UniProt Q8IWQ3); experiment: Inhibition of BRSK2 (unknown origin) at 30 uM by microfluidic mobility shift assay relative to control; outline: as §1
T1 sequence (whole entry): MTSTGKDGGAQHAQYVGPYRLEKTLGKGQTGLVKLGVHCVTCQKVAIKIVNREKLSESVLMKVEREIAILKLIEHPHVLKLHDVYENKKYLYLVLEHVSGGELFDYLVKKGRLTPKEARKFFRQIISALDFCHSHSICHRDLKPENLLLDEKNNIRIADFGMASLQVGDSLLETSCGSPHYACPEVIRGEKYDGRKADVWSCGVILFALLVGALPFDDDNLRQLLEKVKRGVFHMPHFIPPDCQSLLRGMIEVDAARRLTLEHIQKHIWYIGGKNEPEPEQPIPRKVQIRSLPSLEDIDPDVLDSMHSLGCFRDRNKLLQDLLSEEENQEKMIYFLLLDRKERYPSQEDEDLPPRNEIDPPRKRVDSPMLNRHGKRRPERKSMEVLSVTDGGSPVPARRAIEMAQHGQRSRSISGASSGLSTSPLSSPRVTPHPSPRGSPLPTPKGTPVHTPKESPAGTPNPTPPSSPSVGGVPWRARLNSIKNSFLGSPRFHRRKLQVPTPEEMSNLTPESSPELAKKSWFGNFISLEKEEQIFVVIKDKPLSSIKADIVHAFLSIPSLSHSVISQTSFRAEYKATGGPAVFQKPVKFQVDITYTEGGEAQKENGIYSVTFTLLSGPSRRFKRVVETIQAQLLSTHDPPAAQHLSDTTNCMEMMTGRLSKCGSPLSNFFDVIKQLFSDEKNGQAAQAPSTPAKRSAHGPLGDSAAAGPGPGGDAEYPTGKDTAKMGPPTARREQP

[4] = target: T2, Serine/threonine-protein kinase Sgk1 (Homo sapiens) (UniProt O00141); experiment: Inhibition of SGK1 (unknown origin) at 30 uM by microfluidic mobility shift assay relative to control
T2 sequence (whole entry): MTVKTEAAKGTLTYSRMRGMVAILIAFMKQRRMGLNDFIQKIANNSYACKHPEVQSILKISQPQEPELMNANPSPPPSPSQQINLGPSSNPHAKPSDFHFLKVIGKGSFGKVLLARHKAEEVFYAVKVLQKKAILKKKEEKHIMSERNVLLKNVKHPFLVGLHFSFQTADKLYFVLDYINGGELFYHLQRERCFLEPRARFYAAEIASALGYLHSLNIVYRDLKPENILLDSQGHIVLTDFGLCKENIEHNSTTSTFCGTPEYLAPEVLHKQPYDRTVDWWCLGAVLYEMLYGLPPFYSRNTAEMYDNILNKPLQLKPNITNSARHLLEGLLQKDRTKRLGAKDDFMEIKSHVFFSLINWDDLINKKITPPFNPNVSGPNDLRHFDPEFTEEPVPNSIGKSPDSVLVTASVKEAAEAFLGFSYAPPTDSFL
Outline: (§2)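 Single-point screen against a 24-kinase panel in a commercial microfluidic assay format. Compounds were tested at 30 µM, with ATP at approximately the Km,[ATP] of each enzyme. H-89 was included on each assay plate as an internal control.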

[5] = target: Aurora kinase B (Homo sapiens) (UniProt Q96GD4); experiment: Inhibition of AURB (unknown origin) at 30 uM by microfluidic mobility shift assay relative to control; outline: as §1
[6] = target: T3, Protein kinase C zeta type (Homo sapiens) (UniProt Q05513); experiment: Inhibition of PKCzeta (unknown origin) at 30 uM by microfluidic mobility shift assay relative to control; outline: as §2
T3 sequence (whole entry): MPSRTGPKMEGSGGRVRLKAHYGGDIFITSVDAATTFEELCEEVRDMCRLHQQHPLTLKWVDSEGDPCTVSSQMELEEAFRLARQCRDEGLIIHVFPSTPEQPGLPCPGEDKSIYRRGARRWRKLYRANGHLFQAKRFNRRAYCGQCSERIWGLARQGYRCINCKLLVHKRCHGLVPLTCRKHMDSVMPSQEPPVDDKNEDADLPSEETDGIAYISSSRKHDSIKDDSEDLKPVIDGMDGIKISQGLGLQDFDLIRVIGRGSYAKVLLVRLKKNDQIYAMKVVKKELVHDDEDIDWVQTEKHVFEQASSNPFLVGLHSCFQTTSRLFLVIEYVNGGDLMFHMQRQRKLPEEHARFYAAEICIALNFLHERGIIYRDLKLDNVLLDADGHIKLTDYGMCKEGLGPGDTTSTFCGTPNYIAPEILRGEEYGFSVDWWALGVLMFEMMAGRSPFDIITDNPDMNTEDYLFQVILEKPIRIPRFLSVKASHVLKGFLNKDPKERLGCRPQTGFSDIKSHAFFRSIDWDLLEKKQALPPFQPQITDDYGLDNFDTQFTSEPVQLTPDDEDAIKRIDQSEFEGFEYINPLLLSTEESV

Chain of Aurora kinase B (Homo sapiens) (Q96GD4 whole entry): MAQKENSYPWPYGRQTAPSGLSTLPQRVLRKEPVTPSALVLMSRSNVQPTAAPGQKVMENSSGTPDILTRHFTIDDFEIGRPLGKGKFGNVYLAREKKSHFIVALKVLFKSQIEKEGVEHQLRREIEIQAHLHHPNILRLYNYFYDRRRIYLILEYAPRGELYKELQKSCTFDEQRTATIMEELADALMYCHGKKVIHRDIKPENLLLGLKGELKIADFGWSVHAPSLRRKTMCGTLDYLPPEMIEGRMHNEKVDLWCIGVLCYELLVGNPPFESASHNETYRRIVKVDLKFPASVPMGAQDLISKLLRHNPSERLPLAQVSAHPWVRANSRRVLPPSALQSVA
Chain of Serine/threonine-protein kinase pim-1 (Homo sapiens) (P11309 whole entry, looked up): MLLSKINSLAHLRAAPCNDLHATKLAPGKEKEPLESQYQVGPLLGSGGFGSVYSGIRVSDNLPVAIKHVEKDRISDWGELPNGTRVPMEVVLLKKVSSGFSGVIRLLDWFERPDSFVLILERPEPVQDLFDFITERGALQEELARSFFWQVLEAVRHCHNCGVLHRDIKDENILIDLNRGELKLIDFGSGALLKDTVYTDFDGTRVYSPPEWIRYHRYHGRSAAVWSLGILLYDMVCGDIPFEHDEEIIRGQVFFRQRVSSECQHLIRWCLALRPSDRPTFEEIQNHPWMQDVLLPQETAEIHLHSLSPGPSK

| inhibition [1] [%] | inhibition [2] [%] | inhibition (Homo sapiens) [%] | inhibition [3] [%] | inhibition [4] [%] | inhibition [5] [%] | inhibition [6] [%] | Structure (SMILES) |
| --- | --- | --- | --- | --- | --- | --- | --- |
| 59 | 7 | 8 | 16 | 41 | 64 | 0 | c1ccc(C2CCNC3(CCN(c4ncnc5[nH]cnc45)CC3)C2)cc1 (racemic) |
| 78 | 8 | 7 | 0 | 64 | 66 | 0 | c1ccc(CC2CCNC3(CCN(c4ncnc5[nH]cnc45)CC3)C2)cc1 (racemic) |
| 35 | 11 | 13 | 1 | 15 | 73 | 0 | c1ccc(CC2CCC3(CCN(c4ncnc5[nH]cnc45)CC3)NC2)cc1 (racemic) |

Source: ChEMBL document CHEMBL2417369, “Synthesis and evaluation of heteroaryl substituted diazaspirocycles as scaffolds to probe the ATP-binding site of protein kinases” (Bioorg Med Chem, 2013)
